ChEMBL document CHEMBL3588770, “Novel spirohydantoin derivative as a potent multireceptor-active antipsychotic and antidepressant agent” (Bioorg Med Chem, 2015)
Activity calls are given as the source filed them. The rule behind the calls is not given here.

Legend:
[1] = test system: Mus musculus; assay: In vivo partial agonist activity at 5HT1A receptor in CD-1 mouse assessed as change in body temperature at 10 mg/kg, ip administered 15 mins after 5HT1A receptor antagonist WAY100635 injection measured after 60 mins (reference value: -0.1 degC); assay type: functional, organism-based
Summary of the method: (§1)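 Male CD-1 mice, 7-9 per dose. WAY 100635 (0.3 mg/kg) was given 15 min before the compound i.p. Rectal temperature was recorded 30 and 60 min after the compound, as the change from basal temperature.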

[2] = test system: Mus musculus; assay: In vivo partial agonist activity at 5HT1A receptor in CD-1 mouse assessed as change in body temperature at 10 mg/kg, ip measured after 60 mins (reference value: -0.1 degC); assay type: functional, organism-based
Summary of the method: (§2)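 Male CD-1 mice, 7-9 per dose, compound suspended in 1% aqueous Tween 80 and given i.p. at 10 ml/kg. Rectal temperature was taken by thermometer 30, 60, 90 and 120 min after dosing. Change (Δt) is expressed against basal temperature measured at the start. Mean ± SEM, one-way ANOVA with Bonferroni test.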

[3] = test system: Mus musculus; assay: In vivo partial agonist activity at 5HT1A receptor in CD-1 mouse assessed as change in body temperature at 5 mg/kg, ip measured after 30 mins (reference value: -0.1 degC); assay type: functional, organism-based; summary of the method: as §2
[4] = test system: Mus musculus; assay: In vivo partial agonist activity at 5HT1A receptor in CD-1 mouse assessed as change in body temperature at 10 mg/kg, ip administered 15 mins after 5HT1A receptor antagonist WAY100635 injection measured after 30 mins (reference value: -0.1 degC); assay type: functional, organism-based; summary of the method: as §1
[5] = test system: Mus musculus; assay: Antianxiety-like activity in Swiss albino mouse assessed as number of punished crossings at 0.312 to 5 mg/kg, ip by four-plate test; assay type: functional, organism-based
Summary of the method: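 Four-plate test in male Swiss albino mice, 8-10 per dose, dosed i.p. in Tween 80 vehicle. After 15-s habituation, a 0.8 mA, 0.5 s foot shock was given at each plate crossing, with a 3 s shock-free interval. Punished crossings were counted over a 1-min session.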

[6] = test system: Mus musculus; assay: In vivo antagonist activity at D2 receptor in ip dosed Swiss albino mouse assessed as inhibition of apomorphine-induced climbing behaviour administered 10 mins prior to apomophine injection measured after 20 mins; assay type: functional
Summary of the method: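 Male Swiss albino mice, 5-6 per dose, in metal-bar cages. Compound i.p. was followed 10 min later by apomorphine 3 mg/kg i.p. Climbing time (2–4 paws on the wall) was measured for 2 min starting 20 min after apomorphine. ID50 is the dose inhibiting climbing by 50%.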

[7] = test system: Mus musculus; assay: In vivo partial agonist activity at 5HT1A receptor in CD-1 mouse assessed as change in body temperature at 10 mg/kg, ip measured after 120 mins (reference value: -0.1 degC); assay type: functional, organism-based
Summary of the method: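 Male CD-1 mice, 7-9 per dose, dosed i.p. Rectal temperature was recorded at 30, 60, 90 and 120 min. Results are the change from basal temperature taken at the start of the experiment.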

[8] = test system: Mus musculus; assay: Toxicity in Swiss albino mouse assessed as stimulation of spontaneous locomotor activity at 2.5 to 5 mg/kg, ip measured during 2-6 mins session; assay type: organism-based; details: in vivo
Summary of the method: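 Male Swiss albino mice, 8-10 per dose, received compound i.p. 60 min before testing. Each mouse was placed individually in a cage on an infrared activity monitor. Channel crossings (ambulation) were counted from 2 to 6 min, matching the forced swim test observation window.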

[9] = test system: Mus musculus; assay: Anti-depressant like activity in Swiss albino mouse assessed as shortening of immobility time at 5 mg/kg, ip by forced swim test; assay type: functional
Summary of the method: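 Forced swim test in male Swiss albino mice, 7-9 per dose. Compound was given i.p. in 1% Tween 80 at 10 ml/kg, 60 min pretest. Mice swam for 6 min in a cylinder with 6 cm of water at 23-25 °C. Immobility was scored over the last 4 min. Analysis was one-way ANOVA with Bonferroni.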

[10] = test system: Mus musculus; assay: Toxicity in ip dosed CD-1 mouse assessed as minimum dose required for induction of catalepsy by bar test; assay type: organism-based; details: in vivo
Summary of the method: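 Male CD-1 mice, 10 per group, given compound i.p. (1% Tween 80 suspension). Forelimbs were placed on a horizontal rod 4 cm high at 30, 60 and 120 min. Catalepsy was scored up to 3 (≥60 s on bar). Minimum cataleptogenic dose is the lowest dose giving a mean score ≥1 at any of those times.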

[11] = test system: Rattus norvegicus; assay: Inhibition of 8-OH-DPAT-induced lower lip retraction in Wistar rat at 5 to 40 mg/kg, ip administered 45 mins before 8-OH-DPAT administration; assay type: functional, organism-based
Summary of the method: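 Wistar rats, 5-6 per dose, given compound i.p. (1% Tween 80 suspension) 45 min before 8-OH-DPAT (1 mg/kg). Lower lip retraction was scored 15, 30 and 45 min after 8-OH-DPAT on a 0/0.5/1 scale (incisor visibility), giving a maximum total of 3. Mean ± SEM, ANOVA with Bonferroni test.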

[12] = test system: Mus musculus; assay: In vivo partial agonist activity at 5HT1A receptor in CD-1 mouse assessed as change in body temperature at 10 mg/kg, ip measured after 90 mins (reference value: -0.1 degC); assay type: functional, organism-based; summary of the method: as §2
[13] = test system: Mus musculus; assay: Toxicity in ip dosed spontaneous locomotor activity CD-1 mouse model assessed as dose required to cause sedation; assay type: organism-based; details: in vivo
Summary of the method: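 CD-1 mice, 8-10 per dose, with compound given i.p. in 1% Tween 80 suspension 60 min before testing. After 30 min habituation in individual cages, ambulation (channel crossings) was counted over 1 h, recorded every 5 min. Mean ± SEM, one-way ANOVA with Bonferroni test.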

## COc1ccccc1N1CCN(CCCCN2C(=O)NC3(CCCc4ccccc43)C2=O)CC1 (stereo not drawn)
[1]
  deltaT: -1 °C
[2]
  deltaT: -1.3 °C
[3]
  deltaT: -0.8 °C
[4]
  deltaT: -1.1 °C
[5]
  Activity: inactive
[6]
  ED50: 37.9 mg/kg
[7]
  deltaT: -1.2 °C
[8]
  Activity: Non-toxic
[9]
  inhibition in vivo at 5 mg/kg: 45%
[10]
  Activity: 30 mg/kg
[11]
  inhibition: Active
[12]
  deltaT: -1.3 °C
[13]
  Activity: 2.5 mg/kg
